Assay results reported in PMC13170702 (Nuclear medicine and biology, 2025).

Test: organ radiation dose estimates, OLINDA 1.1, ICRP-60
Format: in vivo, human
How it was run: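 Whole-body PET-MR ran as nine scans to 214 min. Organ VOIs were drawn in AMIDE, giving decay-corrected %IA per VOI; remainder = whole body minus measured organs. TIACs came from the exponential model (EXM) in OLINDA 1.1. Per-participant organ doses used 70 kg adult male or 55 kg female models in OLINDA 1.1. Effective dose (mSv) = organ absorbed doses × ICRP-60 tissue weighting factors.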

COC(=O)[C@@H](N)CC(=O)Nc1ccc2c(c1)Cc1cc([18F])ccc1-2 [[^18F]RP-115, methyl N^4-(7-[^18F]fluoro-9H-fluoren-2-yl)asparaginate]
Effective dose (whole body) (F1 (189 MBq)): 5.42 mSv | Estimated absorbed dose, Adrenals (F1 (189 MBq)): 3.89 mGy | Estimated absorbed dose, Brain (F1 (189 MBq)): 3.40 mGy | Estimated absorbed dose, Breasts (F1 (189 MBq)): 1.79 mGy | Estimated absorbed dose, Gallbladder wall (F1 (189 MBq)): 4.40 mGy | Estimated absorbed dose, Heart wall (F1 (189 MBq)): 4.25 mGy | Estimated absorbed dose, Kidneys (F1 (189 MBq)): 32.5 mGy | Estimated absorbed dose, Liver (F1 (189 MBq)): 7.85 mGy | Estimated absorbed dose, Lower large intestine wall (F1 (189 MBq)): 2.64 mGy | Estimated absorbed dose, Lungs (F1 (189 MBq)): 12.3 mGy | Estimated absorbed dose, Muscle (F1 (189 MBq)): 2.06 mGy | Estimated absorbed dose, Osteogenic cells (F1 (189 MBq)): 2.94 mGy | Estimated absorbed dose, Ovaries (F1 (189 MBq)): 2.83 mGy | Estimated absorbed dose, Pancreas (F1 (189 MBq)): 6.10 mGy | Estimated absorbed dose, Red marrow (F1 (189 MBq)): 2.15 mGy | Estimated absorbed dose, Remainder (F1 (189 MBq)): 2.62 mGy | Estimated absorbed dose, Skin (F1 (189 MBq)): 1.44 mGy | Estimated absorbed dose, Small intestine (F1 (189 MBq)): 6.06 mGy | Estimated absorbed dose, Spleen (F1 (189 MBq)): 8.87 mGy | Estimated absorbed dose, Stomach wall (F1 (189 MBq)): 2.68 mGy | Estimated absorbed dose, Thymus (F1 (189 MBq)): 7.08 mGy | Estimated absorbed dose, Thyroid (F1 (189 MBq)): 1.88 mGy | Estimated absorbed dose, Upper, lower intestine wall (F1 (189 MBq)): 3.09 mGy | Estimated absorbed dose, Urinary bladder wall (F1 (189 MBq)): 18.8 mGy | Estimated absorbed dose, Uterus (F1 (189 MBq)): 4.21 mGy | Effective dose (whole body) (F2, no voiding (355 MBq)): 10.6 mSv | Estimated absorbed dose, Adrenals (F2, no voiding (355 MBq)): 7.74 mGy | Estimated absorbed dose, Brain (F2, no voiding (355 MBq)): 5.65 mGy | Estimated absorbed dose, Breasts (F2, no voiding (355 MBq)): 2.93 mGy | Estimated absorbed dose, Gallbladder wall (F2, no voiding (355 MBq)): 7.35 mGy | Estimated absorbed dose, Heart wall (F2, no voiding (355 MBq)): 6.61 mGy | Estimated absorbed dose, Kidneys (F2, no voiding (355 MBq)): 93.4 mGy | Estimated absorbed dose, Liver (F2, no voiding (355 MBq)): 14.6 mGy | Estimated absorbed dose, Lower large intestine wall (F2, no voiding (355 MBq)): 4.26 mGy | Estimated absorbed dose, Lungs (F2, no voiding (355 MBq)): 25.5 mGy | Estimated absorbed dose, Muscle (F2, no voiding (355 MBq)): 3.45 mGy | Estimated absorbed dose, Osteogenic cells (F2, no voiding (355 MBq)): 4.69 mGy | Estimated absorbed dose, Ovaries (F2, no voiding (355 MBq)): 5.22 mGy | Estimated absorbed dose, Pancreas (F2, no voiding (355 MBq)): 7.78 mGy | Estimated absorbed dose, Red marrow (F2, no voiding (355 MBq)): 3.77 mGy | Estimated absorbed dose, Remainder (F2, no voiding (355 MBq)): 4.65 mGy | Estimated absorbed dose, Skin (F2, no voiding (355 MBq)): 2.31 mGy | Estimated absorbed dose, Small intestine (F2, no voiding (355 MBq)): 8.35 mGy | Estimated absorbed dose, Spleen (F2, no voiding (355 MBq)): 5.86 mGy | Estimated absorbed dose, Stomach wall (F2, no voiding (355 MBq)): 4.40 mGy | Estimated absorbed dose, Thymus (F2, no voiding (355 MBq)): 7.57 mGy | Estimated absorbed dose, Thyroid (F2, no voiding (355 MBq)): 17.0 mGy | Estimated absorbed dose, Upper, lower intestine wall (F2, no voiding (355 MBq)): 5.04 mGy | Estimated absorbed dose, Urinary bladder wall (F2, no voiding (355 MBq)): 32.9 mGy | Estimated absorbed dose, Uterus (F2, no voiding (355 MBq)): 47.2 mGy | Effective dose (whole body) (F3 (117 MBq)): 2.67 mSv | Estimated absorbed dose, Adrenals (F3 (117 MBq)): 2.50 mGy | Estimated absorbed dose, Brain (F3 (117 MBq)): 1.60 mGy | Estimated absorbed dose, Breasts (F3 (117 MBq)): 1.13 mGy | Estimated absorbed dose, Gallbladder wall (F3 (117 MBq)): 2.95 mGy | Estimated absorbed dose, Heart wall (F3 (117 MBq)): 2.26 mGy | Estimated absorbed dose, Kidneys (F3 (117 MBq)): 21.0 mGy | Estimated absorbed dose, Liver (F3 (117 MBq)): 5.81 mGy | Estimated absorbed dose, Lower large intestine wall (F3 (117 MBq)): 1.47 mGy | Estimated absorbed dose, Lungs (F3 (117 MBq)): 5.47 mGy | Estimated absorbed dose, Muscle (F3 (117 MBq)): 1.29 mGy | Estimated absorbed dose, Osteogenic cells (F3 (117 MBq)): 1.94 mGy | Estimated absorbed dose, Ovaries (F3 (117 MBq)): 1.63 mGy | Estimated absorbed dose, Pancreas (F3 (117 MBq)): 2.85 mGy | Estimated absorbed dose, Red marrow (F3 (117 MBq)): 1.36 mGy | Estimated absorbed dose, Remainder (F3 (117 MBq)): 1.61 mGy | Estimated absorbed dose, Skin (F3 (117 MBq)): 0.945 mGy | Estimated absorbed dose, Small intestine (F3 (117 MBq)): 3.30 mGy | Estimated absorbed dose, Spleen (F3 (117 MBq)): 3.02 mGy | Estimated absorbed dose, Stomach wall (F3 (117 MBq)): 1.68 mGy | Estimated absorbed dose, Thymus (F3 (117 MBq)): 2.23 mGy | Estimated absorbed dose, Thyroid (F3 (117 MBq)): 2.03 mGy | Estimated absorbed dose, Upper, lower intestine wall (F3 (117 MBq)): 1.91 mGy | Estimated absorbed dose, Urinary bladder wall (F3 (117 MBq)): 1.57 mGy | Estimated absorbed dose, Uterus (F3 (117 MBq)): 3.93 mGy | Effective dose (whole body) (F4 (167 MBq)): 3.90 mSv | Estimated absorbed dose, Adrenals (F4 (167 MBq)): 3.19 mGy | Estimated absorbed dose, Brain (F4 (167 MBq)): 2.79 mGy | Estimated absorbed dose, Breasts (F4 (167 MBq)): 1.47 mGy | Estimated absorbed dose, Gallbladder wall (F4 (167 MBq)): 3.08 mGy | Estimated absorbed dose, Heart wall (F4 (167 MBq)): 4.15 mGy | Estimated absorbed dose, Kidneys (F4 (167 MBq)): 28.1 mGy | Estimated absorbed dose, Liver (F4 (167 MBq)): 6.41 mGy | Estimated absorbed dose, Lower large intestine wall (F4 (167 MBq)): 2.09 mGy | Estimated absorbed dose, Lungs (F4 (167 MBq)): 9.27 mGy | Estimated absorbed dose, Muscle (F4 (167 MBq)): 1.67 mGy | Estimated absorbed dose, Osteogenic cells (F4 (167 MBq)): 2.46 mGy | Estimated absorbed dose, Ovaries (F4 (167 MBq)): 2.39 mGy | Estimated absorbed dose, Pancreas (F4 (167 MBq)): 3.95 mGy | Estimated absorbed dose, Red marrow (F4 (167 MBq)): 1.79 mGy | Estimated absorbed dose, Remainder (F4 (167 MBq)): 2.14 mGy | Estimated absorbed dose, Skin (F4 (167 MBq)): 1.19 mGy | Estimated absorbed dose, Small intestine (F4 (167 MBq)): 6.82 mGy | Estimated absorbed dose, Spleen (F4 (167 MBq)): 3.11 mGy | Estimated absorbed dose, Stomach wall (F4 (167 MBq)): 2.19 mGy | Estimated absorbed dose, Thymus (F4 (167 MBq)): 4.01 mGy | Estimated absorbed dose, Thyroid (F4 (167 MBq)): 2.31 mGy | Estimated absorbed dose, Upper, lower intestine wall (F4 (167 MBq)): 2.83 mGy | Estimated absorbed dose, Urinary bladder wall (F4 (167 MBq)): 4.93 mGy | Estimated absorbed dose, Uterus (F4 (167 MBq)): 6.49 mGy | Effective dose (whole body) (Female n=4, mean±SD): 0.0262±0.00361 mSv/MBq | Estimated dose, Adrenals (Female n=4, mean±SD): 0.0207±0.00119 mGy/MBq | Estimated dose, Brain (Female n=4, mean±SD): 0.0161±0.0018 mGy/MBq | Estimated dose, Breasts (Female n=4, mean±SD): 0.00903±0.000633 mGy/MBq | Estimated dose, Gallbladder wall (Female n=4, mean±SD): 0.0219±0.00297 mGy/MBq | Estimated dose, Heart wall (Female n=4, mean±SD): 0.0213±0.00289 mGy/MBq | Estimated dose, Kidneys (Female n=4, mean±SD): 0.196±0.0451 mGy/MBq | Estimated dose, Liver (Female n=4, mean±SD): 0.0426±0.00491 mGy/MBq | Estimated dose, Lower, large intestine wall (Female n=4, mean±SD): 0.0128±0.000858 mGy/MBq | Estimated dose, Lungs (Female n=4, mean±SD): 0.0598±0.0109 mGy/MBq | Estimated dose, Muscle (Female n=4, mean±SD): 0.0104±0.00065 mGy/MBq | Estimated dose, Osteogenic cells (Female n=4, mean±SD): 0.0150±0.00144 mGy/MBq | Estimated dose, Ovaries (Female n=4, mean±SD): 0.0145±0.000479 mGy/MBq | Estimated dose, Pancreas (Female n=4, mean±SD): 0.0256±0.00462 mGy/MBq | Estimated dose, Red marrow (Female n=4, mean±SD): 0.0111±0.000499 mGy/MBq | Estimated dose, Remainder (Female n=4, mean±SD): 0.0134±0.000535 mGy/MBq | Estimated dose, Skin (Female n=4, mean±SD): 0.00734±0.000677 mGy/MBq | Estimated dose, Small intestine (Female n=4, mean±SD): 0.0312±0.00733 mGy/MBq | Estimated dose, Spleen (Female n=4, mean±SD): 0.0270±0.0139 mGy/MBq | Estimated dose, Stomach wall (Female n=4, mean±SD): 0.0135±0.000943 mGy/MBq | Estimated dose, Thymus (Female n=4, mean±SD): 0.0255±0.00826 mGy/MBq | Estimated dose, Thyroid (Female n=4, mean±SD): 0.0223±0.0174 mGy/MBq
